Laboratory results published in publication PMC11737066 (RSC Advances, 2025).

Assay: Parallel artificial membrane permeability assay
Format: in vitro ADME
Conditions: 24 h incubation at 37 °C; initial minus final donor and acceptor concentration
Method in brief: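 Artificial membrane made of 1% (mass fraction) lecithin in dodecane, applied to hydrophobic PVDF filter donor wells. Test compound solution was added to the donor side, and the donor/acceptor sandwich was incubated 24 h at 37 °C. Donor and acceptor concentrations were taken from maximum absorbance (scan 190–400 nm). Membrane integrity was checked with brilliant cresyl blue and lucifer yellow.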

Row | SMILES | % of compound integrated in membrane
1 | CCCCCCCCCCCC[N+](C)(C)Cc1ccccc1.[Br-] [BAB, dimethyldodecylbenzylammonium bromide] | ≈ 97%
2 | CCCCCCCCCCCCCCCC[n+]1ccccc1 [CPC, cetylpyridinium chloride] | ≈ 97%
